One block for each molecule: values may come before it.
Columns and labels:
[1] = Drug uptake in HFF cells at 1 uM incubated for 1 to 48 hrs using [14C]-labelled compound by liquid scintillation counting; format: ADME, cell-based; details: human, TDE = time-dependent effect, time 1-48 hrs
In short: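 HFF cells exposed to 1 μM [14C]-labelled compound for 1 to 48 h. Cell-associated radioactivity measured in duplicate to assess uptake.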

[2] = Drug metabolism in HFF cells assessed as PMEGpp levels at 1 uM measured for 14 days using [14C]-labelled compound by liquid scintillation counting; format: ADME, cell-based; details: human, 336 h, TDE = time-dependent effect, time 14 day
In short: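 After 48 h exposure to 1 μM [14C]-labelled compound, drug removed from HFF cells. Persistence of intracellular PMEGpp followed over time; average of two separate determinations.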

[3] = Drug metabolism in HFF cells assessed as PMEG levels at 1 uM incubated for 48 hrs using [14C]-labelled compound by liquid scintillation counting; format: ADME, cell-based; details: human
In short: (§1)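 HFF cells exposed for 48 h to 1 μM [14C]-labelled compound, then drug removed. Intracellular PMEG, PMEGp and PMEGpp measured. Values are the average of two separate determinations.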

[4] = Drug metabolism in HFF cells assessed as PMEGp levels at 1 uM incubated for 48 hrs using [14C]-labelled compound by liquid scintillation counting; format: ADME, cell-based; details: human; in short: as §1
[5] = (§2) Cytotoxicity in human C-33-A cells by CellTiter-Glo reagent assay; format: cell-based; details: C-33-A cells
In short: (§3)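 HPV-negative cervical cancer C33A cells transiently transfected with type-matched HPV-11, -16 or -18 E1 and E2 expression vectors plus an ori-plasmid carrying a NanoLuc reporter. After drug dilutions and incubation, ori-plasmid replication is read as the rise in luciferase activity and EC50 is determined. Cytotoxicity (CC50) is measured in C33A cells by CellTiter-Glo.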

[6] = Selectivity index, ratio of CC50 for C-33-A cells to EC90 for inhibition of HPV-16 DNA amplification in C-33-A cells
In short: (§4)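 Ratio CC50/EC90. CC50 is from CellTiter-Glo cytotoxicity in C33A cells. EC90 is from NanoLuc luciferase readout of HPV-16 or -18 ori-plasmid replication in C33A cells cotransfected with type-matched E1/E2 vectors.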

[7] = Selectivity index, ratio of CC50 for C-33-A cells to EC50 for inhibition of HPV-18 DNA amplification in C-33-A cells
In short: (§5)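 Ratio CC50/EC50. CC50 is from CellTiter-Glo in C33A cells. EC50 is from NanoLuc luciferase readout of HPV ori-plasmid replication in C33A cells cotransfected with type-matched E1/E2 vectors.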

[8] = Inhibition of HPV-11 DNA amplification in HEK293 cells incubated for 48 hrs by qPCR analysis; format: functional, cell-based, human papillomavirus 11
In short: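 HEK-293 cells cotransfected with an HPV-11 origin-containing plasmid and HPV-11 E1 and E2 expression vectors, then exposed to drug dilutions and incubated. Ori-plasmid amplification is measured by quantitative real-time PCR and EC50 is calculated. At least three independent experiments.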

[9] = Selectivity index, ratio of CC50 for C-33-A cells to EC90 for inhibition of HPV-18 DNA amplification in C-33-A cells; in short: as §4
[10] = Inhibition of HPV-16 DNA amplification in HEK293 cells incubated for 48 hrs by qPCR analysis; format: functional, cell-based, Human papillomavirus 16
In short: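 HEK-293 cells cotransfected with an HPV-16 origin-containing plasmid and HPV-16 E1 and E2 expression vectors, then treated with drug dilutions and incubated. Ori-plasmid amplification quantified by real-time qPCR; EC50 calculated from at least three independent experiments.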

[11] = Selectivity index, ratio of CC50 for C-33-A cells to EC50 for inhibition of HPV-11 DNA amplification in C-33-A cells; in short: as §5
[12] = Selectivity index, ratio of CC50 for C-33-A cells to EC50 for inhibition of HPV-16 DNA amplification in C-33-A cells; in short: as §5
[13] = Selectivity index, ratio of CC50 for C-33-A cells to EC90 for inhibition of HPV-11 DNA amplification in C-33-A cells
[14] = Inhibition of HPV-16 DNA amplification in C-33-A cells incubated for 48 hrs by luciferase reporter gene assay; format: functional, cell-based, Human papillomavirus 16; in short: as §3
[15] = Inhibition of HPV-18 DNA amplification in C-33-A cells incubated for 48 hrs by luciferase reporter gene assay; format: functional, cell-based, human papillomavirus 18; in short: as §3
[16] = Inhibition of HPV-11 DNA amplification in C-33-A cells incubated for 48 hrs by luciferase reporter gene assay; format: functional, cell-based, human papillomavirus 11; in short: as §3
[17] = tested on: human papillomavirus 11; assay: Potency index, ratio of EC50 for cidofovir to EC50 for test compound for inhibition of HPV-11 DNA amplification in C-33-A cells incubated for 48 hrs by luciferase reporter gene assay; format: functional
[18] = Selectivity index, ratio of CC50 for HEK293 cells to EC50 for inhibition of HPV-16 DNA amplification in HEK293 cells
In short: (§6)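 Ratio CC50/EC50 in HEK-293 cells. CC50 is by CellTiter-Glo. EC50 is by qPCR of HPV-11 or HPV-16 ori-plasmid amplification in cells cotransfected with type-matched E1/E2 expression vectors.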

[19] = tested on: C-33-A; assay: as §2; format: cell-based; details: c-33-a; in short: as §3
[20] = tested on: HEK293; assay: Cytotoxicity in HEK293 cells by CellTiter-Glo assay; details: human, hek293
[21] = Selectivity index, ratio of CC50 for human PBMC to EC50 for inhibition of HIV1 92US727 replication in PHA-P-stimulated human PBMCs; format: toxicity; details: pbmc
In short: (§7)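 Human PBMCs infected with a clinical HIV-1 isolate, with AZT as positive control. EC50 and CC50 reported as mean ± SD of three replicates; selectivity index = CC50/EC50.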

[22] = Inhibition of HSV2 replication in HFF cells incubated for 7 days; format: functional, cell-based, Human alphaherpesvirus 2; details: hff
[23] = Selectivity index, ratio of CC50 for HFF to EC50 for inhibition of HSV2 replication in HFF cells; format: toxicity, cell-based; details: human
[24] = Cytotoxicity in human PBMC cells; format: cell-based; details: pbmc; in short: as §7
[25] = Selectivity index, ratio of CC50 for HEK293 cells to EC50 for inhibition of HPV-11 DNA amplification in HEK293 cells; in short: as §6
[26] = Inhibition of HIV1 92US727 replication in PHA-P-stimulated human PBMCs incubated for 7 days by reverse transcriptase activity based assay; format: functional, cell-based, Human immunodeficiency virus 1, PBMC; details: pbmc
In short: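 Human PBMCs infected with a clinical HIV-1 isolate, with AZT as the positive control. Results are the mean of three replicates.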

[27] = tested on: HFF; assay: Cytotoxicity in HFF cells incubated for 7 days by CellTiter-Glo assay; format: cell-based; details: human, hff, 168 h; time 7 day
[28] = Stability in MEM supplemented with either normal or heat inactivated 10% FBS assessed as compound remaining at 37 degC after 38 days by reverse phase HPLC analysis; details: time 38.0 day
In short: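 Compound incubated at 37 °C in MEM with 10% FBS, either normal or heat-inactivated. After 38 days, analysed by reverse-phase HPLC on a polar RP column with a water/methanol gradient at 0.8 mL/min. Remaining parent and monoester degradation product quantified as peak area.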

[29] = Human papillomavirus 16, C-33-A, 48 h
[30] = human papillomavirus 18, C-33-A, 48 h
[31] = human papillomavirus 11, C-33-A, 48 h

Drug uptake [1]: Tde
SMILES: CCCCCCCCCCCCCCCCCCOCCOP(=O)(O)COCCn1cnc2c(=O)[nH]c(N)nc21

SMILES: CCCCCCCCCCCCCCCCCCOCCOP(=O)(COCCn1cnc2c(=O)[nH]c(N)nc21)OCc1ccccc1 (stereo not given)
Drug metabolism [2]: Tde
Drug uptake [1]: Tde
Drug uptake [3]: Metabolite_Detected
Drug uptake [4]: Metabolite_Detected

SMILES: CCCCCCCCCCCCCCCCCCOCCOP(=O)(COCCn1cnc2c(=O)[nH]c(N)nc21)Oc1ccccc1 (stereo not given)
CC50 [5]: 49000 nM
Ratio [6]: 120
Ratio CC50/EC50 [7]: 980
EC50 [8]: 9500 nM
Ratio [9]: 210
EC50 [10]: 5200 nM
Ratio CC50/EC50 [11]: 490
Ratio CC50/EC50 [12]: 670
Ratio [13]: 80
EC50 [14, 29]: 90 nM
EC90 [14, 29]: 490 nM
EC50 [15, 30]: 60 nM
EC90 [15, 30]: 280 nM
EC50 [16, 31]: 100 nM
EC90 [16, 31]: 610 nM

SMILES: CCCCCCCCCCCCCCCCCCOCCOP(=O)(COCCn1cnc2c(=O)[nH]c(N)nc21)OCc1ccccc1 (stereo in doubt; form 1) [listing 1 of 2 here]
Ratio EC50 [17]: >300
Ratio CC50/EC50 [18]: 85
CC50 [19]: ≥ 10000 nM
Ratio [6]: >16
CC50 [20]: 17000 nM
Ratio CC50/EC50 [7]: >100
Ratio CC50/EC50 [21]: 11
EC50 [22]: 22 nM
Ratio [9]: >17
Ratio CC50/EC50 [23]: 240
CC50 [24]: 20 nM
EC50 [10]: 200 nM
Ratio CC50/EC50 [11]: 61
Ratio CC50/EC50 [12]: >250
Ratio [13]: 15
EC50 ([14]; c-33-a): 40 nM
EC90 ([14]; time 48 hrs): 640 nM
Ratio CC50/EC50 [25]: 42
EC50 [26]: 2 nM
EC50 ([15]; c-33-a): 100 nM
EC90 ([15]; time 48 hrs): 590 nM
EC50 ([16]; c-33-a): 180 nM
EC90 ([16]; time 48 hrs): 720 nM
CC50 [27]: 5200 nM

SMILES: CCCCCCCCCCCCCCCCCCOCCOP(=O)(COCCn1cnc2c(=O)[nH]c(N)nc21)OCc1ccccc1 (stereo in doubt; form 1) [listing 2 of 2 here]
Stability [28]: 83%
